Converted amounts (≈) assume the structure as drawn.
Experiments:
Schistosoma mansoni [1] = assay: Concentration required to kill 50% of 42 day old worms 5 days after drug treatment.; assay type: functional, organism-based; conditions: Puerto Rican, 120 h
In short: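 Adult S. mansoni were perfused from CD1 mice 6 weeks post-infection and washed. They were cultured 3 pairs per well in 1 mL DMEM with 2 mM glutamine, penicillin/streptomycin and 10% FCS […] at 37 °C, 5% CO2. Viability of individual worms was scored on day 5 (120 h).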

Schistosoma mansoni [2] = assay: Concentration required to kill 50% of 21 day old worms 5 days after drug treatment.; assay type: functional, organism-based; conditions: Puerto Rican, 120 h
In short: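 Juvenile S. mansoni (Puerto Rican strain) were perfused from CD1 mice 3 weeks post-infection and washed. They were cultured 6–8 per well in 200 µL DMEM with 2 mM glutamine, penicillin/streptomycin and 10% FCS at 37 °C, 5% CO2. Viability of individual worms was scored on day 5 after dosing (120 h).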

[3] = Concentration required to kill 50% MRC-5 cells as detected by Alamar blue staining; assay type: toxicity, cell-based, MRC5; conditions: homo sapiens, read-out: TC50 (the source's name)
[4] = Solubility at 25 degC of compound (diluted from DMSO) in PBS at pH 7.4 determined after 24h (1h sonication, 22h shaking, 1h sonication) by LCMS/MS; assay type: physicochemical
[5] = Concentration required to kill 50% HepG2 cells as detected by MTT staining; assay type: toxicity, cell-based; conditions: homo sapiens, read-out: TC50 (the source's name)
[6] = Mean oral bioavailability in Swiss albino male mice at […] per compound (administered in a mixture of 5 compounds to 3 mice) assessed by LCMS/MS.; note: dose 2.5 mg/kg; assay type: ADME, organism-based; conditions: male, Swiss albino, mouse, in vivo, read-out: Bioavailability
[7] = Mean AUC inf in Swiss albino male mice at 1 mg/kg per compound (administered iv in a mixture of 5 compounds to 3 mice) assessed by LCMS/MS.; assay type: ADME, organism-based; conditions: male, Swiss albino, mouse, in vivo
In short: (§1)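 Male Swiss albino mice (~30 g), 3 per experiment, mostly dosed as mixtures of 5 compounds iv via the lateral tail vein. Vehicle: 10% DMSO/90% 50 mM Na2HPO4 with 0.5% Tween-80. Blood sampled at 5, 15, 30 min and 1, 2, 4, 8, 24 h. Plasma stored at −20 °C and quantified by LC-MS after acetonitrile precipitation.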

[8] = Mean observed clearance in Swiss albino male mice at 1 mg/kg per compound (administered iv in a mixture of 5 compounds to 3 mice) assessed by LCMS/MS.; assay type: ADME, organism-based; conditions: male, Swiss albino, mouse, in vivo, read-out: Clearance (converted); in short: as §1
[9] = Mean volume of distribution at steady state in Swiss albino male mice at 1 mg/kg per compound (administered iv in a mixture of 5 compounds to 3 mice) assessed by LCMS/MS.; assay type: ADME, organism-based; conditions: mouse, in vivo, read-out: Volume
In short: (§2)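 Male Swiss albino mice (~30 g), 3 per experiment, mostly dosed as mixtures of 5 compounds iv via the lateral tail vein. Vehicle: 10% DMSO/90% 50 mM Na2HPO4 with 0.5% Tween-80. Plasma stored at −20 °C and quantified by LC-MS after acetonitrile precipitation.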

[10] = Mean half-life in Swiss albino male mice at 1 mg/kg per compound (administered iv in a mixture of 5 compounds to 3 mice) assessed by LCMS/MS.; assay type: ADME, organism-based; conditions: mouse, in vivo; in short: as §2
[11] = Mean plasma concentration at 24h in Swiss albino male mice at […] per compound (administered orally in a mixture of 5 compounds to 3 mice) assessed by LCMS/MS.; assay type: ADME, organism-based; conditions: mouse, po
[12] = Mean plasma concentration at 4h in Swiss albino male mice at […] per compound (administered orally in a mixture of 5 compounds to 3 mice) assessed by LCMS/MS.; assay type: ADME, organism-based; conditions: mouse, po
[13] = Mean time to peak plasma concentration in Swiss albino male mice at […] per compound (administered orally in a mixture of 5 compounds to 3 mice) assessed by LCMS/MS.; assay type: ADME, organism-based; conditions: mouse, po
[14] = Plasma protein binding determined at 10uM by LC-MS/MS.; assay type: ADME, cell-free; conditions: mouse
In short: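 Equilibrium dialysis of plasma spiked at 10 µM (0.1% DMSO) against PBS pH 7.4, 6 h at 37 °C, duplicates. Both chambers analysed by LC-MS/MS after acetonitrile precipitation. % free = buffer/plasma area ratio; recovery also calculated.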

[15] = Partition coefficient of compound between n-octanol and PBS (pH7.4); assay type: physicochemical; conditions: octanol/water, pH 7.4
In short: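 Shake-flask method using octanol and PBS pH 7.4, each pre-saturated with the other. Compound was shaken 2 h at 850 rpm, 25 °C, then the phases were separated by centrifugation and both layers diluted and analysed by LC-MS/MS. LogD = log(octanol AUC × relative dilution / buffer AUC).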

[16] = Percentage of parent compound remaining after incubation for 30 minutes with cyropreserved mouse hepatocytes at a concentration of 1uM compound and […], determined by LCMS; assay type: ADME, tissue-based, Hepatocyte; conditions: cryopreserved mouse hepatocytes, read-out: Stability
In short: (§3)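 Compound was incubated at 1 µM final (2 µM working solution mixed 1:1 with hepatocyte suspension) in supplemented KHB pH 7.4. Conditions: 37 °C, 5% CO2, gentle mixing, duplicates. Reaction quenched with ice-cold acetonitrile containing standard; analysed by LC-MS/MS. % remaining = AUC at t / AUC at T0.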

[17] = Percentage of parent compound remaining after incubation for 90 minutes with cyropreserved mouse hepatocytes at a concentration of 1uM compound and […], determined by LCMS; assay type: ADME, tissue-based, Hepatocyte; conditions: cryopreserved mouse hepatocytes, read-out: Stability; in short: as §3

| SMILES | solubility kinetic at 24 h [4] [µM] | bioavailability [6] [%] | AUC(0-inf) [7] [µg·h/mL] | clearance [8] [L/h/kg] | Vd [9] [L/kg] | half-life [10] [min] | concentration at 24 h [11] [ng/mL] | concentration at 4 h [12] [ng/mL] | Tmax [13] [min] | Binding [14] [%] | Lipophilicity [15] | remaining at 0.5 h, 1 µM [16] [%] | remaining at 1.5 h, 1 µM [17] [%] | EC50 (Schistosoma mansoni [1]) [µM] | EC50 (Schistosoma mansoni [2]) [µM] | CC50 [3] [µM] | CC50 [5] [µM] |
| --- | --- | --- | --- | --- | --- | --- | --- | --- | --- | --- | --- | --- | --- | --- | --- | --- | --- |
| COc1ccc(-c2cnc3cnc(-c4ccc(N5CCN(C)CC5)nc4)cn23)cc1 |  |  |  |  |  |  |  |  |  |  |  |  |  | > 25 | 15 | 20.9 |  |
| CCOc1cccc(-c2cn3c(-c4ccc(OC)cc4)cnc3cn2)c1 |  |  |  |  |  |  |  |  |  |  |  |  |  | 12.1 | 11 | 37.7 |  |
| CC(C)Oc1cccc(-c2cn3c(-c4cnn(Cc5ccccc5)c4)cnc3cn2)c1 |  |  |  |  |  |  |  |  |  |  |  |  |  | > 25 | > 25 | 39.4 |  |
| CC(C)c1cccc(-c2cn3c(-c4ccc(O)c(F)c4)cnc3cn2)c1 |  |  |  |  |  |  |  |  |  |  |  |  |  | 0.823 | 1.32 | > 50 | > 30 |
| COc1ccc(-c2cnc3cnc(-c4cccc(OC(C)C)c4)cn23)cc1OC |  |  |  |  |  |  |  |  |  |  |  |  |  | 5.56 | 9.51 | 28.7 |  |
| CC(C)Oc1cccc(-c2cn3c(-c4ccc5[nH]ncc5c4)cnc3cn2)c1 |  |  |  |  |  |  |  |  |  |  |  |  |  | 7.19 | 7.5 | 22.2 |  |
| CCc1cccc(-c2cn3c(-c4ccc(OC)c(OC)c4)cnc3cn2)c1 |  |  |  |  |  |  |  |  |  |  |  |  |  | 1.06 | 2.79 | 29.9 |  |
| Fc1ccc(-c2cn3c(-c4ccc5[nH]ncc5c4F)c(C(F)(F)F)nc3cn2)cc1CC(F)(F)F | 0.0917 (≈ 0.0456 µg/mL) | 52.5 | 0.328 | 1.53 | 3.28 | 165 | 0.971 | 57.2 | 30 |  |  |  | 55.8 | 0.0119 | 0.0104 |  | 5.3 |
| COc1cc(-c2cnc3cnc(-c4cccc(C(C)C)c4)cn23)ccc1O |  |  |  |  |  |  |  |  |  |  | 4.75 = |  |  | 1.41 | 1.63 | > 50 | 26 |
| Fc1ccc(-c2cn3c(-c4ccc5[nH]ncc5c4F)c(C(F)(F)F)nc3cn2)cc1OC(F)(F)F | 0.785 (≈ 0.392 µg/mL) | 81 | 2.7 | 0.194 | 5.89 | 1330 | 165 | 358 | 60 |  |  |  | 94.2 | 0.0169 | 0.0208 |  | 12.2 |

Continued, in another order:

| solubility kinetic at 24 h [4] [µM] | bioavailability [6] [%] | AUC(0-inf) [7] [µg·h/mL] | clearance [8] [L/h/kg] | Vd [9] [L/kg] | half-life [10] [min] | concentration at 24 h [11] [ng/mL] | concentration at 4 h [12] [ng/mL] | Tmax [13] [min] | Binding [14] [%] | Lipophilicity [15] | remaining at 0.5 h, 1 µM [16] [%] | remaining at 1.5 h, 1 µM [17] [%] | SMILES | EC50 (Schistosoma mansoni [1]) [µM] | EC50 (Schistosoma mansoni [2]) [µM] | CC50 [3] [µM] | CC50 [5] [µM] |
| --- | --- | --- | --- | --- | --- | --- | --- | --- | --- | --- | --- | --- | --- | --- | --- | --- | --- |
| 1.19 (≈ 0.409 µg/mL) |  |  |  |  |  |  |  |  |  |  |  |  | Cc1nc2cnc(-c3cccc(C(C)C)c3)cn2c1-c1ccc(O)cc1 | < 0.43 | < 0.421 | > 50 | > 11.5 |
| 1.73 (≈ 0.701 µg/mL) | 4 | 0.0996 | 5.16 | 1.8 | 27.5 | 0.1 | 2.67 | 15 | 99.88 | 3.81 = | 42.3 |  | Cc1nc2cnc(-c3cccc(C(F)(F)F)c3)cn2c1-c1c(F)cc(O)cc1F |  | 0.172 |  | 8.4 |
| 1.42 (≈ 0.529 µg/mL) | 0 | 0.0527 | 9.5 | 2.85 | 25 | 0.1 | 0.1 | 15 | 100 | 4.27 = | 50.9 |  | Oc1ccc(-c2cnn3ccc(-c4cccc(C(F)(F)F)c4)cc23)c(F)c1 |  | 2.65 |  |  |
| 1.23 (≈ 0.427 µg/mL) |  |  |  |  |  |  |  |  |  |  |  |  | CC(C)c1cccc(-c2cn3c(-c4ccc(O)cc4F)cnc3cn2)c1 | 0.262 | 0.636 | 11.1 | > 11.1 |
| 0.672 (≈ 0.278 µg/mL) |  |  |  |  |  |  |  |  |  | 3.97 = |  |  | CCc1nc2cnc(-c3cccc(C(F)(F)F)c3)cn2c1-c1ccc(OC)c(O)c1 | < 0.133 | 0.0829 | > 50 | > 30 |

Reference: ChEMBL document CHEMBL4651341, “The discovery of a novel series of compounds with single-dose efficacy against juvenile and adult Schistosoma species” (PLoS Negl Trop Dis, 2021)
